The results in this text go back to PubChem BioAssay AID651576 (The Scripps Research Institute Molecular Screening Center, 2012).

Active and inactive are the calls of the source.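 How the source made its calls: active means inhibition of at least 50%, averaged over three replicate wells; inactive means inhibition below 50%.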

As usually defined, the inhibition is the share of the control response that was lost under treatment.

The assay relates to HCV core protein (core106) dimerization, Hepatitis C virus. The assay can be described thus: disruption of HCV core self-association – biochemical, AlphaScreen luminescence, single dose 15 µM, powder samples, late-stage follow-up (AID 651576). As to conditions: AlphaScreen GST/Flag-core106 dimerization, at 15 µM, hits give high values. In a few lines:
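Assay system – HCV core106 dimerization between GST-tagged and Flag-tagged core106 proteins · Quantity – 150 nM of each tagged core106 protein · Repeats – three replicate wells per compound, averaged · Detection – AlphaScreen luminescence · Read-out – percent inhibition of AlphaScreen signal versus uninhibited protein-only wells · Incubation – protein preincubation 1 h at room temperature, 1 h per bead step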
(Alpha assays give light when donor and acceptor beads are brought close together.)
Consider `Cc1ccc(Cc2c(C)nc3nc(SCC(=O)N4CCN(C(=O)CSc5nc6nc(C)c(Cc7ccc(C)cc7)c(C)n6n5)CC4)nn3c2C)cc1`, for which the inhibition is 87%. In the case of `Cc1ccc(Cc2c(C)nc3nc(SCC(=O)N(C)C)nn3c2C)cc1` it was 51%; in that of `Cc1ccc(Cc2c(C)nc3nc(SCC(=O)N4CCCCC4)nn3c2C)cc1`, 41% (inactive); in that of `Cc1nc2nc(SCC(=O)NCCC3=CCCCC3)nn2c(C)c1Cc1ccc(Cl)cc1`, 30% (inactive). Under `Cc1ccc(Cc2c(C)nc3nc(SCC(=O)N4CCN(CCc5ccccc5)CC4)nn3c2C)cc1` stands 41% (inactive). Under `Cc1ccc(Cc2c(C)nc3nc(SCC(=O)NCCN4CCOCC4)nn3c2C)cc1` stands 60%; under `Cc1ccc(Cc2c(C)nc3nc(SCC(=O)NCCN4CCSCC4)nn3c2C)cc1`, 79%. As for `Cc1ccc(Cc2c(C)nc3nc(SCC(=O)NCCNC(=O)CSc4nc5nc(C)c(Cc6ccc(C)cc6)c(C)n5n4)nn3c2C)cc1`, the inhibition was 52%. Under `Cc1nc2nc(SCC(=O)N(C)CCN3CCOCC3)nn2c(C)c1Cc1ccc(Br)cc1` stands 12% (inactive); under `Cc1ccc(Cc2c(C)nc3nc(SCC(=O)N4CCCN(C(=O)CSc5nc6nc(C)c(Cc7ccc(C)cc7)c(C)n6n5)CC4)nn3c2C)cc1`, 90%. In the case of `Cc1ccc(Cc2c(C)nc3nc(SCC(=O)NCCc4ccccc4)nn3c2C)cc1`, the inhibition was 40% (inactive).
